Measured values taken from ChEMBL document CHEMBL5244249, “Discovery of tofacitinib derivatives as orally active antitumor agents based on the scaffold hybridization strategy” (Eur J Med Chem, 2020).
Active and inactive are the calls of the source. No cut-off for these calls is given here.

Columns and labels:
[1] = test system: MGC-803; experiment: Antiproliferative activity against human MGC-803 cells assessed as inhibition of cell growth incubated for 72 hrs by MTT assay; type: functional, cell-based; details: MGC-803, 72 h
Summary of the method: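 Antiproliferative screen in gastric cancer lines MGC-803, HGC-27 and BGC-823 by MTT assay; IC50 reported as mean ± SD.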

[2] = test system: MGC-803; experiment: Inhibition of colony formation in human MGC-803 cells at 2 uM incubated for 9 days by crystal violet staining based analysis relative to control; type: functional; details: MGC-803, 216 h, time 9 day
Summary of the method: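 Clonogenic assay: MGC-803 cells grown 9 days with 0, 1, 2 or 3 μM; colonies counted and inhibition rate calculated against untreated control; mean ± SD of three independent experiments.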

[3] = test system: MGC-803; experiment: Inhibition of cell migration in human MGC-803 cells incubated for 24 hrs by wound healing assay; type: functional, cell-based; details: dose 5-10 µM
Summary of the method: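 Wound-healing scratch assay in MGC-803 monolayers; 24 h exposure to 0, 5, 7.5 or 10 μM; migration quantified; three independent experiments, mean ± SD.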

[4] = test system: MGC-803; experiment: Induction of apoptosis in human MGC-803 cells assessed as cell debris at 5 to 10 uM incubated for 24 hrs by Hoechst 33342 staining based fluorescence microscopic analysis; type: functional; details: dose 5-10 µM
Summary of the method: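 MGC-803 cells exposed to 0, 5, 7.5 or 10 μM; cell morphology imaged and nuclear morphology examined by staining. Mean ± SD, three independent experiments.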

[5] = test system: MGC-803; experiment: Induction of apoptosis in human MGC-803 cells assessed as nuclear fragmentation at 5 to 10 uM incubated for 24 hrs by Hoechst 33342 staining based fluorescence microscopic analysis; type: functional, cell-based; details: dose 5-10 µM
Summary of the method: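 MGC-803 cells treated at 0, 5, 7.5 and 10 μM; cell morphology and nuclear morphology (fragmentation, condensation) examined by staining and imaging; three independent experiments, mean ± SD.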

[6] = test system: MGC-803; experiment: Induction of apoptosis in human MGC-803 cells assessed as early apoptotic cells at 7.5 uM incubated for 24 hrs by Annexin V-FITC/PI staining based flow cytometric analysis (reference value: 3.9 %); type: functional
[7] = test system: MGC-803; experiment: Induction of apoptosis in human MGC-803 cells assessed as necrotic cells at 7.5 uM incubated for 24 hrs by Annexin V-FITC/PI staining based flow cytometric analysis (reference value: 2.0 %); type: functional
[8] = test system: MGC-803; experiment: Induction of apoptosis in human MGC-803 cells assessed as viable cells at 10 uM incubated for 24 hrs by Annexin V-FITC/PI staining based flow cytometric analysis (reference value: 90.3 %); type: functional; details: read-out: Activity
[9] = test system: MGC-803; experiment: Induction of apoptosis in human MGC-803 cells assessed as late apoptotic cells at 10 uM incubated for 24 hrs by Annexin V-FITC/PI staining based flow cytometric analysis (reference value: 3.8 %); type: functional
[10] = test system: MGC-803; experiment: Induction of apoptosis in human MGC-803 cells assessed as necrotic cells at 10 uM incubated for 24 hrs by Annexin V-FITC/PI staining based flow cytometric analysis (reference value: 2.0 %); type: functional
[11] = test system: MGC-803; experiment: Induction of apoptosis in human MGC-803 cells assessed as early apoptotic cells at 5 uM incubated for 48 hrs by Annexin V-FITC/PI staining based flow cytometric analysis (reference value: 2.5 %); type: functional
[12] = test system: MGC-803; experiment: Induction of apoptosis in human MGC-803 cells assessed as necrotic cells at 7.5 uM incubated for 48 hrs by Annexin V-FITC/PI staining based flow cytometric analysis (reference value: 0.3 %); type: functional
[13] = test system: MGC-803; experiment: Induction of apoptosis in human MGC-803 cells assessed as total apoptotic cells at 10 uM incubated for 24 hrs by Annexin V-FITC/PI staining based flow cytometric analysis (reference value: 7.7 %); type: functional
[14] = test system: MGC-803; experiment: Cell cycle arrest in human MGC-803 cells assessed as G2/M phase cells at 5 uM incubated for 24 hrs by RNase/PI staining based flow cytometric analysis (reference value: 15.11%); type: functional
[15] = test system: MGC-803; experiment: Cell cycle arrest in human MGC-803 cells assessed as G0/G1 phase cells at 7.5 uM incubated for 24 hrs by RNase/PI staining based flow cytometric analysis (reference value: 54.99%); type: functional
[16] = test system: MGC-803; experiment: Cell cycle arrest in human MGC-803 cells assessed as S phase cells at 7.5 uM incubated for 24 hrs by RNase/PI staining based flow cytometric analysis (reference value: 27.1%); type: functional
[17] = test system: MGC-803; experiment: Cell cycle arrest in human MGC-803 cells assessed as G2/M phase cells at 10 uM incubated for 24 hrs by RNase/PI staining based flow cytometric analysis (reference value: 15.11%); type: functional
[18] = test system: MGC-803; experiment: Induction of mitochondrial dysfunction in human MGC-803 cells assessed as increase in ratio of green to red fluorescence intensity incubated for 24 hrs by JC-1 staining based fluorescence microscopic analysis; type: functional, cell-based; details: dose 5-10 µM
[19] = test system: MGC-803; experiment: Induction of apoptosis in human MGC-803 cells assessed as increase in Bax protein expression at 5 to 10 uM incubated for 24 hrs by Western blot analysis; type: functional, cell-based; details: dose 5-10 µM
Summary of the method: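 After 24 h exposure of MGC-803 cells, Bcl-2, Mcl-1, Bax and cytochrome c release assessed by Western blot with band quantitation; mean ± SD from three independent experiments.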

[20] = test system: MGC-803; experiment: Induction of mitochondrial dysfunction in human MGC-803 cells assessed as upregulation of cleaved caspase-9 expression at 5 to 10 uM incubated for 24 hrs by Western blot analysis; type: functional, cell-based; details: dose 5-10 µM
Summary of the method: (§1)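 Western blot of caspase 9, 3, 7, PARP and γH2A.X in MGC-803 lysates after 24 h exposure to 5, 7.5 or 10 μM; band quantitation; mean ± SD from three independent experiments.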

[21] = test system: MGC-803; experiment: Induction of mitochondrial dysfunction in human MGC-803 cells assessed as upregulation of cleaved caspase-7 expression at 5 to 10 uM incubated for 24 hrs by Western blot analysis; type: functional, cell-based; details: dose 5-10 µM; summary of the method: as §1
[22] = test system: MGC-803; experiment: Induction of mitochondrial dysfunction in human MGC-803 cells assessed as downregulation of procaspase-9 expression at 5 to 10 uM incubated for 24 hrs by Western blot analysis; type: functional, cell-based; details: dose 5-10 µM; summary of the method: as §1
[23] = Activation of MAPK pathway in human MGC-803 cells assessed as change in ERK1/2 total expression at 5 to 10 uM incubated for 24 hrs by Western blot analysis; type: cell-based; details: dose 5-10 µM
[24] = test system: MGC-803; experiment: Antiproliferative activity against human MGC-803 cells assessed as decrease in cell viability at 10 uM preincubated with SP600125 for 4 hrs followed by compound addition and measured after 24 hrs by MTT assay; type: functional, cell-based
Summary of the method: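 MGC-803 cells pre-incubated 4 h with SB203580 (4 μM) or SP600125 (20 μM), then exposed to 10 μM test compound for 24 h; viability by MTT, expressed as percent of control. Mean ± SD, three independent experiments.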

[25] = Toxicity in SCID mouse xenografted with human MGC-803 cells assessed as effect on general health at 12.5 to 25 mg/kg, IG administered for 21 days; type: organism-based; details: in vivo, po, 504 h, dose 12.5-25 mg/kg, time 21 day
Summary of the method: (§2)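 SCID mice bearing subcutaneous MGC-803 xenografts (right side) dosed with 12.5 or 25 mg/kg over 21 days, 0.5% CMC-Na vehicle as control; body weight and tumor size monitored periodically; major organs examined histopathologically at end; means ± SD.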

[26] = Toxicity in SCID mouse xenografted with human MGC-803 cells assessed as effect on kidney at 12.5 to 25 mg/kg, IG administered for 21 days by H&E staining based histopathological analysis; type: organism-based; details: in vivo, po, 504 h, dose 12.5-25 mg/kg, time 21 day; summary of the method: as §2

Cc1cc(N2CC[C@@H](C)[C@@H](N(C)c3ncnc4[nH]ccc34)C2)n2nc(SCc3ccc(C(F)(F)F)cc3)nc2n1
IC50 [1]: 2680 nM | inhibition at 2 µM [2]: 54% | inhibition [3]: Dose-Dependent Effect | Activity [4]: Active | Activity [5]: Active | Activity [6]: 11.5% | Activity [7]: 3.5% | viability at 10 µM [8]: 57.1% | Activity [9]: 28% | Activity [10]: 2.2% | Activity [11]: 8.5% | Activity [12]: 1.6% | Activity [13]: 40.7% | Activity [14]: 10.78% | Activity [15]: 56.42% | Activity [16]: 29.36% | Activity [17]: 12.82% | Activity [18]: Dose-Dependent Effect | Activity [19]: Active | Activity [20]: Active | Activity [21]: Active | Activity [22]: Active | Activity [23]: inactive | Activity [24]: inactive | Activity [25]: Non-Toxic | Activity [26]: Non-Toxic
